# Legend:
# Plasmodium falciparum [1] = experiment: Antimalarial activity after 24 hrs against chloroquine-resistant Plasmodium falciparum W2 infected type A+ human erythrocytes by [3H]hypoxanthine uptake; type: functional; settings: read-out: ED50 (the source's name)
# Plasmodium falciparum [2] = experiment: Antimalarial activity after 24 hrs against chloroquine-sensitive Plasmodium falciparum D6 infected type A+ human erythrocytes by [3H]hypoxanthine uptake; type: functional; settings: read-out: ED50 (the source's name)
# [3] = Selectivity index, ED50 for human KB cells to ED50 for chloroquine-sensitive Plasmodium falciparum D6; type: toxicity, cell-based; settings: read-out: Ratio ED50
# Procedure, shortened: (§1)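 Selectivity index is the ED50 in KB cells divided by the ED50 against the P. falciparum strain (D-6, chloroquine-sensitive; W-2, chloroquine-resistant). Parasite ED50s are expressed in ng/ml and KB ED50s in µg/ml.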
# [4] = Selectivity index, ED50 for human KB cells to ED50 for chloroquine-resistant Plasmodium falciparum W2; type: toxicity, cell-based; settings: read-out: Ratio ED50; procedure, shortened: as §1
# [5] = Cytotoxicity against human LUC1 cells after 3 days by SRB assay; type: functional; settings: LUC1, 72 h, read-out: ED50 (the source's name)
# LNCaP = experiment: Cytotoxicity against human LNCAP cells after 3 days by SRB assay; type: functional; settings: 72 h, read-out: ED50 (the source's name)
# [6] = Cytotoxicity against human U373 cells after 3 days by SRB assay; type: functional, U-373MG ATCC; settings: U373 MG, 72 h, read-out: ED50 (the source's name)
# [7] = Cytotoxicity against human KB cells after 3 days by SRB assay; type: cell-based; settings: read-out: ED50
# [8] = Cytotoxicity against vinblastine-resistant human KBV1 cells after 3 days by SRB assay; type: functional; settings: KB-V1, 72 h, read-out: ED50 (the source's name)
# ZR-75-1 = experiment: Cytotoxicity against human ZR-75-1 cells after 3 days by SRB assay; type: functional; settings: ZR-75-1, 72 h, read-out: ED50 (the source's name)
# [9] = Cytotoxicity against human Col1 cells after 3 days by SRB assay; type: functional; settings: Col1, 72 h, read-out: ED50 (the source's name)
# SK-MEL-2 = experiment: Cytotoxicity against human SK-MEL-2 cells after 3 days by SRB assay; type: functional; settings: SK-MEL-2, 72 h, read-out: ED50 (the source's name)
# [10] = Cytotoxicity against human BCA1 cells after 3 days by SRB assay; type: functional; settings: BCA1, 72 h, read-out: ED50 (the source's name)
# HT-1080 = experiment: Cytotoxicity against human HT1080 cells after 3 days by SRB assay; type: functional; settings: HT-1080, 72 h, read-out: ED50 (the source's name)
# P388 = experiment: Cytotoxicity against mouse P388 cells after 3 days by SRB assay; type: functional; settings: P388, 72 h, read-out: ED50 (the source's name)
# A-431 = experiment: Cytotoxicity against human A431 cells after 3 days by SRB assay; type: functional; settings: A-431, 72 h, read-out: ED50 (the source's name)
SMILES,EC50 (Plasmodium falciparum [1]),EC50 (Plasmodium falciparum [2]),selectivity ratio [3],selectivity ratio [4],EC50 [5],EC50 (LNCaP),EC50 [6],CC50 at 72 h [7],EC50 [8],EC50 (ZR-75-1),EC50 [9],EC50 (SK-MEL-2),EC50 [10],EC50 (HT-1080),EC50 (P388),EC50 (A-431)
COC1=C[C@@]23CCN(C)[C@@H](Cc4ccc(OC)c(O)c42)C3=CC1=O,> 10 µg/mL,> 10 µg/mL,–,–,–,–,–,–,–,–,–,–,–,–,–,–
COc1cc2c(cc1OC)[C@@H]1Cc3ccc(O)c(OC)c3CN1CC2,0.84 µg/mL,2.84 µg/mL,> 7,> 24,–,–,–,–,–,–,–,–,–,–,–,–
COc1ccc2c(c1)C[C@H]1NCCc3cc4c(c-2c31)OCO4,2.27 µg/mL,0.44 µg/mL,45,> 9,2.3 µg/mL,2.4 µg/mL,1.9 µg/mL,2 µg/mL,0.9 µg/mL,2.4 µg/mL,4.1 µg/mL,12.6 µg/mL,3.4 µg/mL,2.2 µg/mL,2.2 µg/mL,4.6 µg/mL
COC1=C(OC)[C@]23CCc4cc5c(cc4[C@]2(CCN3C)CC1=O)OCO5,> 10 µg/mL,> 10 µg/mL,–,–,–,–,–,–,–,–,–,–,–,–,–,–
COc1cc2c(c(O)c1OC)CCN1Cc3c(ccc(OC)c3OC)C[C@@H]21,0.55 µg/mL,1.61 µg/mL,> 12,> 36,–,–,–,–,–,–,–,–,–,–,–,–
COc1cc2c(cc1OC)-c1c3c(cc4c1[C@@H](C2)N(C)CC4)OCO3,2.55 µg/mL,1.26 µg/mL,4,2,6.1 µg/mL,1.9 µg/mL,1.5 µg/mL,1.6 µg/mL,0.9 µg/mL,2.8 µg/mL,2.1 µg/mL,3.8 µg/mL,2.2 µg/mL,1.7 µg/mL,0.6 µg/mL,1.7 µg/mL
COc1cc2c(c(O)c1OC)[C@@H]1Cc3ccc(OC)c(OC)c3CN1CC2,1.91 µg/mL,4.34 µg/mL,> 5,> 10,–,–,–,–,–,–,–,–,–,–,–,–
CN1CCc2cc3c(c4c2[C@H]1Cc1cc(O)ccc1-4)OCO3,1.78 µg/mL,3.15 µg/mL,2,4,6.9 µg/mL,7.3 µg/mL,4.9 µg/mL,4.1 µg/mL,1.2 µg/mL,13.6 µg/mL,11.9 µg/mL,> 20 µg/mL,8.9 µg/mL,7.6 µg/mL,> 5 µg/mL,6.7 µg/mL
COc1ccc2c(c1)C[C@@H]1c3c(cc4c(c3-2)OCO4)CCN1C,1.61 µg/mL,2.56 µg/mL,> 1,1,12.2 µg/mL,2.9 µg/mL,1.3 µg/mL,2.5 µg/mL,1.2 µg/mL,2.6 µg/mL,3.2 µg/mL,> 20 µg/mL,2.9 µg/mL,1.8 µg/mL,> 5 µg/mL,1.3 µg/mL
COc1c(O[C@@H]2O[C@H](CO)[C@@H](O)[C@H](O)[C@H]2O)cc2c3c1-c1ccccc1C[C@H]3NCC2,> 10 µg/mL,> 10 µg/mL,–,–,> 20 µg/mL,> 20 µg/mL,> 20 µg/mL,> 20 µg/mL,> 20 µg/mL,> 20 µg/mL,> 20 µg/mL,> 20 µg/mL,> 20 µg/mL,> 20 µg/mL,> 20 µg/mL,> 20 µg/mL
COc1cc2c(cc1O)-c1c3c(cc4c1[C@@H](C2)N(C)CC4)OCO3,2.88 µg/mL,2.01 µg/mL,1,1,3.1 µg/mL,1.9 µg/mL,1.7 µg/mL,1.8 µg/mL,1.2 µg/mL,2.1 µg/mL,4.1 µg/mL,18.8 µg/mL,2.5 µg/mL,2.9 µg/mL,0.4 µg/mL,12.6 µg/mL
COc1cc2c(cc1OC)CN1CCc3cc(OC)c(OC)c(O)c3[C@@H]1C2,1.94 µg/mL,2.23 µg/mL,> 9,> 10,–,–,–,–,–,–,–,–,–,–,–,–
COc1cc2c(cc1OC)-c1c3c(cc4c1[C@@H](C2)NCC4)OCO3,1.03 µg/mL,0.47 µg/mL,2,–,13.2 µg/mL,1.5 µg/mL,0.6 µg/mL,0.8 µg/mL,0.7 µg/mL,1.7 µg/mL,1.7 µg/mL,3.3 µg/mL,2 µg/mL,1.7 µg/mL,0.6 µg/mL,0.8 µg/mL
COc1cc2c(cc1OC)[C@@H]1Cc3ccc(OC)c(OC)c3C[N+]1(C)CC2.[Cl-] (stereo partly specified),> 10 µg/mL,> 10 µg/mL,–,–,–,–,–,–,–,–,–,–,–,–,–,–
COc1ccc2c(c1O)C(Cc1ccc(O)cc1)[N+](C)(C)CC2.[Cl-] (racemic),> 10 µg/mL,> 10 µg/mL,–,–,–,–,–,–,–,–,–,–,–,–,–,–
COc1c(O)cc2c3c1-c1ccccc1C[C@H]3NCC2 [(-)-ASIMILOBINE],0.47 µg/mL,0.95 µg/mL,> 21,> 42,> 20 µg/mL,> 20 µg/mL,> 20 µg/mL,> 20 µg/mL,> 20 µg/mL,> 20 µg/mL,> 20 µg/mL,> 20 µg/mL,> 20 µg/mL,> 20 µg/mL,> 20 µg/mL,> 20 µg/mL
COc1ccc(C[C@H]2c3cc(O)c(OC)cc3CCN2C)cc1O [(S)-RETICULINE],4.47 µg/mL,4.05 µg/mL,–,–,–,–,–,–,–,–,–,–,–,–,–,–
c1ccc2c(c1)C[C@H]1NCCc3cc4c(c-2c31)OCO4 [ANONAINE],1.9 µg/mL,1.29 µg/mL,5,3,1.8 µg/mL,2.9 µg/mL,1.5 µg/mL,2.6 µg/mL,1.8 µg/mL,2.7 µg/mL,4 µg/mL,15.8 µg/mL,3.3 µg/mL,2.4 µg/mL,> 5 µg/mL,4.2 µg/mL
C[C@@H]1CC[C@H]2[C@@H](C)C(=O)O[C@@H]3O[C@@]4(C)CC[C@@H]1[C@]32OO4 [ARTEMISININ],0.0005 µg/mL,0.0006 µg/mL,> 33300,40000,–,–,–,–,–,–,–,–,–,–,–,–
COc1cc2c(cc1O)C[C@H]1c3c(cc4c(c3-2)OCO4)CCN1C [CASSYTHICINE],2.26 µg/mL,2.29 µg/mL,2,3,6.6 µg/mL,6.1 µg/mL,4.8 µg/mL,3 µg/mL,1.2 µg/mL,9.8 µg/mL,7.3 µg/mL,8.9 µg/mL,6.8 µg/mL,7.6 µg/mL,> 5 µg/mL,10.5 µg/mL
CCN(CC)CCCC(C)Nc1ccnc2cc(Cl)ccc12 (stereo unspecified) [CHLOROQUINE],0.0112 µg/mL,0.0013 µg/mL,–,–,–,–,–,–,–,–,–,–,–,–,–,–
COc1ccc2c(c1O)-c1c(O)c(OC)cc3c1[C@H](C2)[N+](C)(C)CC3 [MAGNOFLORINE],> 10 µg/mL,> 10 µg/mL,–,–,–,–,–,–,–,–,–,–,–,–,–,–
OC(c1cc(C(F)(F)F)nc2c(C(F)(F)F)cccc12)C1CCCCN1 (stereo unspecified) [MEFLOQUINE],0.0016 µg/mL,0.0073 µg/mL,–,–,–,–,–,–,–,–,–,–,–,–,–,–
C=C[C@H]1CN2CC[C@H]1C[C@H]2[C@H](O)c1ccnc2ccc(OC)cc12 [QUININE],0.0245 µg/mL,0.0094 µg/mL,> 2130,> 820,–,–,–,–,–,–,–,–,–,–,–,–
COc1cc2c(cc1OC)[C@@H]1Cc3ccc(OC)c(OC)c3CN1CC2 [TETRAHYDROPALMATINE],5.02 µg/mL,> 10 µg/mL,–,–,–,–,–,–,–,–,–,–,–,–,–,–
COc1cc2c(cc1OC)CN1CCc3cc(OC)c(OC)cc3[C@@H]1C2 [XYLOPININE],> 10 µg/mL,> 10 µg/mL,–,–,–,–,–,–,–,–,–,–,–,–,–,–

# Source: ChEMBL document CHEMBL1147366, “Cytotoxic and antimalarial alkaloids from the tubers of Stephania pierrei” (J Nat Prod, 1993)
